Source: PubChem (Broad Institute)
MITF act = activators of MITF-driven TRPM1 promoter reporter, primary screen, cell-based, SK-MEL-5, luciferase, single point; SK-MEL-5 TRPM1-promoter luciferase, 24 h; % of positive control, neutral wells = 0; activation, % at 12.5 µM; actives 0.75% (n = 300,000);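 active = mean activation of at least 80% with every replicate also reaching 80%; inconclusive = mean reaches 80% but some replicate falls short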;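 note: 0% = neutral control wells and 100% = parthenolide positive control wells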
esBAF inh = Bmi1 luciferase reporter increase in mESCs, primary screen, esBAF inhibitor project, mouse ES cells, Bmi1 luciferase knock-in, single point. 24 h; 100% = twice the neutral-well signal. reporter increase, % at 12.5 µM. actives 2% (n = 350,000); in the data active = activation above about 40%; inconclusive = no clear call, values can overlap the other calls;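 note: 0% = median of the plate's neutral control wells and 100% = double that signal; a rise in the Bmi1 reporter signal indicates esBAF inhibition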
Casp6 inh = human caspase-6 inhibitors, primary screen, biochemical, VEID-R110 fluorescence, single point, set 2; inhibition, % at 12.5 µM; actives 0.53% (n = 350,000); P55212; purified caspase-6, Z-VEID-R110 cleavage fluorescence;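 active = mean inhibition across replicates at least about 35%, with every replicate also reaching that limit, limit read from the data; inconclusive = only one of the two criteria met; inactive = neither criterion met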;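 note: 0% = median of neutral control wells and 100% = no fluorescence left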
Target sequence (P55212 24-179 limits assumed): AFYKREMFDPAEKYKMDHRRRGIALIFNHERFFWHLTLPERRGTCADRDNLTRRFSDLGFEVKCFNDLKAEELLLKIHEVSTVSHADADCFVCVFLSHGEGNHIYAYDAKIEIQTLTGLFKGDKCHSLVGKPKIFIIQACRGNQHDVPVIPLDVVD
Target sequence (P55212 194-293 limits assumed): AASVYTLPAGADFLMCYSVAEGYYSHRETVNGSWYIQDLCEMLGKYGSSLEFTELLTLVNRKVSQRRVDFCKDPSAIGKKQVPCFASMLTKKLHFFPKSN
NSD2 HMT inh = NSD2 histone methyltransferase inhibitors, primary screen, biochemical, AlphaScreen, single concentration, set 2. Histone-lysine N-methyltransferase NSD2 (Homo sapiens), O96028. NSD2 peptide methylation, 120 min. inhibition, % at 12.5 µM. AID 743445, 2014. actives 0.54% (n = 310,000); in the data active = inhibition above about 50%
Wnt act = Wnt/beta-catenin pathway activators, primary screen, cell-based, plate reader, single point; actives 1.2% (n = 300,000); activation, % at 9.35 µM; AID 743398, 2014; Wnt/beta-catenin reporter cell assay, activator; in the data active = activation above about 30%, passing the limit was not always enough; inconclusive = no clear call, values can overlap the other calls;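 note: 0% = neutral control wells and 100% = positive control wells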
Xi reactivation = activators of inactive X chromosome reactivation, primary screen, imaging, XiGFP fibroblasts, GFP high-content imaging, set 2; XiGFP mouse fibroblasts, % GFP-positive cells imaging, 3 d; cells co-treated with 5-aza-dC sensitizer; scaled so ellipticine positive control = 100%; activation, % at 7.58 µM; actives 0.055% (n = 360,000); AID 743238, 2013;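 active = mean normalized replicate activation at least 10% and every replicate at or above 10%; inconclusive = only one of the two criteria met; inactive = mean below 10% and not all replicates reach 10%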;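 note: 0% = median of on-plate neutral control wells and 100% = ellipticine 6 µM median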
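System: SV40-immortalized XiGFP fibroblast cells, line 68-5-11 / Incubation: 3-day compound exposure, then 15 min fixation at room temperature / Compound: single concentration per compound, delivered by pin transfer / Buffer or medium: DMEM plus 5-aza-dC sensitizer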
Active calls of the source: *; u = inconclusive; x = no result shown. Only some compounds are listed: those with a hit (about 3% of all), similar ones and a draw of the others.

SMILES | MITF act | esBAF inh | Casp6 inh | NSD2 HMT inh | Wnt act | Xi reactivation
C[C@@H]1CN([C@H](C)CO)C(=O)c2cc(NC(=O)Cc3ccccc3)ccc2O[C@@H]1CN(C)Cc1ccc(-c2ccccc2)cc1 | x | -4 | x | x | x | 0
OC[C@H]1[C@H](c2ccc(-c3ccc(F)cc3)cc2)[C@H]2CN(Cc3cccnc3)CCCCN21 | x | 0 | -1 | x | x | 0
CC(C)NC(=O)Nc1ccc2c(c1)CC(=O)N([C@@H](C)CO)C[C@@H](C)[C@H](CN(C)Cc1ccc(-c3ccccc3)cc1)O2 | x | -4 | -1 | x | x | -1
O=C(/C(=C/c1ccc(Cl)cc1)c1nc2ccccc2[nH]1)c1cccs1 | -95 | 76* | x | x | x | x
O=C(c1cc2ccccc2o1)N1CCN(C/C=C/c2ccccc2)CC1 | 0 | -1 | 0 | 2 | 5 | 0
C[C@@H](CO)NC(=O)c1ccc2c3n(nc2c1)-c1ccc(Cl)cc1CO3 | 102* | 81* | x | x | 47* | 0
Cc1ccc(O)c(C(=O)c2cnn(-c3ccccc3)c2)c1 | 8 | 50* | x | 1 | 14 | x
O=C(Oc1ccc(-c2ccccc2)cc1)N1CCCCC1 | 127* | u | x | 0 | x | x
CCNC(=S)NNC(=O)c1csc(C(C)C)c1 | 24 | 50* | x | -1 | 20 | x
Cc1ccc(C(=O)C2Oc3ccccc3C3CC(c4ccc(C)cc4)=NN23)cc1 (centres undefined) | -13 | x | -2 | -3 | -1 | 0
Cc1nn(-c2ccc(F)cc2)c2sc(C(=O)N3CCCCCC3)cc12 | 50 | 64* | x | 2 | x | x
COc1ccc(NC(=O)Cc2ccccc2F)cc1S(=O)(=O)N1CCCCC1 | 2 | 45* | 1 | 0 | 4 | 0
Cc1ccccc1S(=O)(=O)N(C)C[C@H]1OCc2ccccc2-c2ccccc2C(=O)N([C@@H](C)CO)C[C@@H]1C | x | x | x | x | x | 0
C[C@@H]1CN([C@H](C)CO)C(=O)c2cccc(NS(=O)(=O)c3ccc(F)cc3)c2O[C@@H]1CN(C)CC1CCCCC1 | x | -3 | -2 | x | x | 0
c1csc(-c2noc(COc3ccc4c(c3)CCCC4)n2)c1 | 140* | 40 | x | -8 | 36* | x
CC(=O)Nc1ccc2nc(-c3cccs3)[nH]c2c1 | 25 | 26 | x | -1 | 11 | x
Cc1cc(F)ccc1NC(=O)Nc1ccc2c(c1)OCO2 | 15 | 16 | 2 | -3 | 6 | 0
Cc1ccc(-c2ccc3c(c2)O[C@@H](CN(C)C(=O)Nc2ccccc2)[C@@H](C)CN([C@@H](C)CO)S3(=O)=O)cc1 | x | 1 | x | x | x | -1
C[C@@H]1CN([C@@H](C)CO)C(=O)c2cccc(NC(=O)c3nc4ccccc4s3)c2O[C@H]1CN(C)Cc1ccc2c(c1)OCO2 | x | x | 2 | x | x | -1
CCCN1C[C@@H](C)[C@H](OC)CN(C)C(=O)c2cc(NC(=O)Nc3cccc(OC)c3)ccc2OC[C@@H]1C | x | 2 | x | x | x | 0
Oc1sc(C=Nc2ccc(F)cc2)c2ccccc12 | 29 | 28 | x | 0 | 42* | x
Cc1ccc(NC(=O)C2=NNC(=O)CC2)cc1F | 40 | x | -3 | -1 | 34* | 0
CO[C@@H]1CN(C)C(=O)c2ccc(NC(=O)Cc3ccccc3)cc2OC[C@@H](C)N(C(=O)c2ccccc2F)C[C@@H]1C | x | 2 | x | x | x | 0
Cc1ccc(S(=O)(=O)CCC(=O)NCCN2C(=O)S/C(=C\c3ccccc3)C2=O)cc1 | 0 | 45* | x | 1 | -1 | 0
CC1CCc2c(sc(NC(=O)c3noc4c3CCCC4)c2C(N)=O)C1 (centres undefined) | 141* | x | -3 | 2 | 29 | 0
SMILES | MITF act | esBAF inh | Casp6 inh | NSD2 HMT inh | Wnt act | Xi reactivation
COc1ccc(Oc2nnc(C)c3ccccc23)cc1 | 89* | 50* | x | 1 | 42* | x
C[C@@H]1CN([C@@H](C)CO)C(=O)c2cccc(NS(=O)(=O)c3ccc(F)cc3)c2O[C@@H]1CN(C)C(=O)Nc1ccccc1 | x | 1 | x | x | x | -1
CC1CCc2c(sc(NC(=O)/C=C/c3cccs3)c2C(=O)O)C1 (centres undefined) | 7 | 53* | 24 | 5 | 1 | 0
CN(CCN1CCOCC1)C(=O)c1cc(COc2ccc(F)cc2Cl)on1 | x | 11 | -1 | -2 | 7 | 2
N#C/C(=C/c1ccc(-c2ccc(S(N)(=O)=O)cc2)o1)C(=O)Nc1ccccc1 | -3 | -5 | x | -1 | -8 | 0
CN(C)C(=O)C[C@H]1CC[C@H]2[C@@H](COc3ccc(NS(=O)(=O)c4cccc(F)c4)cc3C(=O)N2C)O1 | x | -1 | -2 | x | x | 0
O=C(C[C@H]1CC[C@@H](NC(=O)C2CCOCC2)[C@@H](CO)O1)Nc1ccccc1 | x | x | -2 | x | x | 0
